# Source: ChEMBL document CHEMBL5390247, “Aryl azoles based scaffolds for disrupting tumor microenvironment” (Bioorg Med Chem, 2023)
# pIC50: −log10 of the molar value. Activity calls are given as the source filed them. No cut-off for these calls is given here.
# Key:
# [1] = system: HT-29; assay: Immunomodulatory activity in human HT-29 cells co-cultured with interferon gamma-stimulated THP-1 cells assessed as relative CD-47 protein expression in membrane at 100 uM incubated for 48 hrs by flow cytometry analysis relative to control; assay type: functional
# [2] = system: HT-29; assay: Antiproliferative activity against human HT-29 cells assessed as relative c-Myc protein expression at 100 uM incubated for 48 hrs by flow cytometry analysis relative to control; assay type: functional
# [3] = system: HT-29; assay: Antiproliferative activity against human HT-29 cells assessed as reduction in cell viability incubated for 48 hrs by MTT assay; assay type: functional, cell-based; details: HT-29, 48 h
# Summary of the method: (§1)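 MTT dye-reduction assay. Cells at 5 × 10^3/well in DMEM with 10% FBS, treated with serial dilutions of compound (DMSO stocks) for 2 days at 37 °C, 5% CO2. MTT added for a further 3 h, formazan dissolved in DMSO, absorbance read at 550 nm. Viability expressed as % of untreated cells; IC50 determined graphically from three independent experiments.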
# [4] = system: MCF7; assay: Antiproliferative activity against human MCF7 cells assessed as reduction in cell viability incubated for 48 hrs by MTT assay; assay type: functional, cell-based; details: MCF7, 48 h; summary of the method: as §1
# [5] = system: A549; assay: Antiproliferative activity against human A549 cells assessed as reduction in cell viability incubated for 48 hrs by MTT assay; assay type: functional, cell-based; details: A549, 48 h; summary of the method: as §1
# [6] = Toxicity against interferon gamma-stimulated human THP-1 monocyte cells co-cultured with human HT-29 cells assessed as reduction in cell viability at 100 uM incubated for 48 hrs by flow cytometry analysis; assay type: cell-based; details: thp-1, 48 h
# Summary of the method: (§2)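 HT-29 cells at 10^5/well seeded and grown 24 h. Medium then replaced with medium containing IFN-γ (10 ng/ml), 5 × 10^5 THP-1 cells/well and compound at 100 µM; DMSO used as control. After 48 h, THP-1 cells collected from supernatant and cancer cells by trypsinisation. Both fixed in 4% paraformaldehyde and counted by flow cytometry relative to control.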
# [7] = system: HT-29; assay: Antiproliferative activity against human HT-29 cells assessed as relative VEGFR-2 protein expression in whole cell at 100 uM incubated for 48 hrs by flow cytometry analysis relative to control; assay type: functional
# [8] = system: HT-29; assay: Immunomodulatory activity in human HT-29 cells co-cultured with interferon gamma-stimulated THP-1 cells assessed as cell viability at 100 uM incubated for 48 hrs by flow cytometry analysis relative to control; assay type: functional; details: read-out: Activity; summary of the method: as §2
# [9] = system: HT-29; assay: Antiproliferative activity against human HT-29 cells assessed as relative VEGFR-2 protein expression in membrane at 100 uM incubated for 48 hrs by flow cytometry analysis relative to control; assay type: functional
# [10] = Cytotoxicity against HEK293 cells assessed as reduction in cell viability incubated for 48 hrs by MTT assay; assay type: toxicity, cell-based; details: human; summary of the method: as §1
# [11] = system: HT-29; assay: Antiproliferative activity against human HT-29 cells assessed as relative PD-L1 protein expression in whole cell at 100 uM incubated for 48 hrs by flow cytometry analysis relative to control; assay type: functional
# [12] = system: HT-29; assay: Antiproliferative activity against human HT-29 cells assessed as relative PD-L1 protein expression in membrane at 100 uM incubated for 48 hrs by flow cytometry analysis relative to control; assay type: functional
# [13] = system: HT-29; assay: Immunomodulatory activity in human HT-29 cells co-cultured with interferon gamma-stimulated THP-1 cells assessed as relative PD-L1 protein expression in membrane at 100 uM incubated for 48 hrs by flow cytometry analysis relative to control; assay type: functional
# [14] = system: HT-29; assay: Immunomodulatory activity in human HT-29 cells co-cultured with interferon gamma-stimulated THP-1 cells assessed as induction of morphological changes by measuring cell shrinkage at 100 uM incubated for 48 hrs; assay type: functional, cell-based
# Summary of the method: (§3)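 HT-29 cells co-cultured with IFN-γ-stimulated THP-1 cells and treated 48 h with compounds at 100 µM, with DMSO as control. Cell shrinkage and rounded morphology assessed by microscopy images.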
# [15] = system: HT-29; assay: Immunomodulatory activity in human HT-29 cells co-cultured with interferon gamma-stimulated THP-1 cells assessed as inhibition of cell growth at 100 uM incubated for 48 hrs by flow cytometry analysis relative to control; assay type: functional; summary of the method: as §2
# [16] = system: HEK293; assay: Anti-vasculogenic activity against HEK293 cells assessed as disruption of tube-like structures at 100 uM incubated for 24 hrs by Matrigel based imaging analysis; assay type: functional, cell-based; details: Homo sapiens
# Summary of the method: (§4)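 HEK-293 cells seeded at 5 × 10^4 cells/well on Matrigel (pre-incubated with medium 24 h at 37 °C), grown 24 h at 37 °C until tube-like structures form; compounds then added in medium and incubated a further 24 h at 37 °C. Disruption of preformed tube-like structures assessed by imaging.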
# [17] = system: HT-29; assay: Immunomodulatory activity in human HT-29 cells co-cultured with interferon gamma-stimulated THP-1 cells assessed as induction of morphological changes by measuring rounded cell morphology at 100 uM incubated for 48 hrs; assay type: functional, cell-based; summary of the method: as §3
# [18] = system: HT-29; assay: Immunomodulatory activity in human HT-29 cells co-cultured with interferon gamma-stimulated THP-1 cells assessed as IL-6 level at 100 uM incubated for 48 hrs by ELISA analysis (reference value: 192 +/- 16 pg/ml); assay type: functional
# Summary of the method: (§5)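 HT-29 cells co-cultured with IFN-γ (10 ng/ml)-stimulated THP-1 cells and treated 48 h with compound at 100 µM. Culture media collected and IL-6 measured by human IL-6 ELISA, in pg/mL and as % of control. Mean of three experiments.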
# [19] = system: HEK293; assay: Anti-vasculogenic activity against HEK293 cells assessed as disruption of tube-like structures at <75 uM incubated for 24 hrs by Matrigel based imaging analysis; assay type: functional, cell-based; details: Homo sapiens; summary of the method: as §4
# [20] = system: HMEC-1; assay: Antiangiogenic activity in HMEC-1 cells assessed as inhibition of endothelial microtubes formation at 100 uM incubated for 24 hrs by matrigel based imaging analysis; assay type: functional, cell-based; details: Homo sapiens
# Summary of the method: (§6)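 HMEC-1 cells at 2 × 10^4 cells/well seeded on Matrigel (10 mg/mL, gelled 30 min at 37 °C) in EGM-2MV medium with SingleQuots, allowed to attach 30 min at 37 °C. Compounds then added in medium; after 24 h at 37 °C, microtube formation/destruction evaluated from pictures.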
# [21] = system: HT-29; assay: Immunomodulatory activity in human HT-29 cells co-cultured with interferon gamma-stimulated THP-1 cells assessed as relative IL-6 level at 100 uM incubated for 48 hrs by ELISA analysis relative to control; assay type: functional; summary of the method: as §5
# [22] = system: HMEC-1; assay: Antiangiogenic activity in HMEC-1 cells assessed as inhibition of endothelial microtubes formation at <75 uM incubated for 24 hrs by matrigel based imaging analysis; assay type: functional, cell-based; details: Homo sapiens; summary of the method: as §6
# [23] = system: HT-29; assay: Immunomodulatory activity in human HT-29 cells co-cultured with interferon gamma-stimulated THP-1 cells assessed as reduction in number of cells at 100 uM incubated for 48 hrs; assay type: functional, cell-based; summary of the method: as §2
# [24] = system: HT-29; assay: Antiproliferative activity against human HT-29 cells assessed as reduction in IL-6 secretion at 100 uM incubated for 48 hrs by ELISA assay; assay type: functional, cell-based
# Summary of the method: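 HT-29 monocultures at 10^5 cells/well treated 48 h with compound at 100 µM in 500 µL growth medium. Media collected and secreted IL-6 measured with a human IL-6 ELISA kit.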
# [25] = system: HT-29; assay: Immunomodulatory activity in human HT-29 cells co-cultured with interferon gamma-stimulated THP-1 cells assessed as reduction in IL-6 level at 100 uM incubated for 48 hrs by ELISA analysis relative to control; assay type: functional; set-up: scale not given: the % may be the effect or the level left; summary of the method: as §5
# [26] = system: HT-29; assay: Immunomodulatory activity in human HT-29 cells co-cultured with interferon gamma-stimulated THP-1 cells assessed as inhibition of CD-47 protein expression at 100 uM incubated for 48 hrs by flow cytometry analysis relative to control; assay type: functional
pIC50 [3],Compound,Activity [1] [%],Activity [2] [%],Activity [6],Activity [7] [%],viability at 100 µM [8] [%],Activity [9] [%],Activity [11] [%],Activity [12] [%],Activity [13] [%],Activity [14],Activity [16],Activity [17],Activity [18] [pg/mL],Activity [19],Activity [20],Activity [21] [%],Activity [22],Activity [23],Activity [24],other results
4.09,O=[N+]([O-])c1cccc(-c2nnn(Cc3ccccc3Cl)n2)c1,87,86,Non-Toxic,53,44,97,89,98,108,,,,,,,,,,,pIC50 [4]: < 4.00; pIC50 [5]: < 4.00; IC50 at 48 h [10]: > 100 µM
,Nc1cccc(-c2cn(Cc3ccc(Br)cc3)nn2)c1,92,,Non-Toxic,,8,,,,154,Active,Active,Active,183,inactive,Active,95,inactive,Active,inactive,inhibition at 100 µM [15]: > 90%
,Nc1cccc(-c2nnn(Cc3ccccc3Cl)n2)c1,86,>100,Non-Toxic,92,61,96,>100,95,93,,Active,,6,inactive,Active,3,inactive,,inactive,Activity [25]: >95%
< 4.00,O=[N+]([O-])c1cccc(-c2nnn(Cc3ccc(Br)cc3)n2)c1,87,72,Non-Toxic,71,52,96,93,>100,93,,,,,,,,,,,pIC50 [4]: < 4.00; pIC50 [5]: 4.41; IC50 at 48 h [10]: > 100 µM
,Nc1cccc(-c2cn(Cc3ccc(Cl)cc3)nn2)c1,91,,Non-Toxic,,5,,,,140,Active,Active,Active,189,inactive,Active,98,inactive,Active,inactive,inhibition at 100 µM [15]: > 90%
,COc1ccc(Cn2nnc(-c3cccc(N)c3)n2)cc1,58,75,Non-Toxic,75,45,>100,99,>100,100,Active,,Active,,,,,,Active,,inhibition at 100 µM [26]: > 30%
